Experimental data reported in ChEMBL document CHEMBL5352477, “Isoform selectivities of novel 4-hydroxycoumarin imines as inhibitors of myosin II” (Eur J Med Chem, 2023).
Converted amounts (≈) assume the structure as drawn. The source made the active and inactive calls. No cut-off for these calls is given here.

What was measured:
[1] = test system: COS-7; assay: Inhibition of Non-muscle myosin IIB in African green monkey COS-7 cells assessed as inhibition of cytokinesis by measuring increase in nuclei to cell ratio (N/C) at 40 uM incubated for 24 hrs by fluorescein-diacetate, Hoechst 33342 and propidium iodide staining based fluorescence microscopy relative to control; settings: Chlorocebus aethiops
Summary of the method: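 COS-7 cells (4,000/well) preincubated 24 h at 37 °C in 5% CO2, then exposed 24 h to 40 μM compound, final 1% DMSO. Media and 1% DMSO served as negative controls; para-aminoblebbistatin 20 μM and blebbistatin 10 μM as positive controls. Stained 10 min with FDA 6 μM, Hoechst 33342 10 μM and PI 4 μM, then imaged; N/C counted excluding PI-positive nuclei. Triplicate wells, ≥2 experiments, ≥600 cells per well.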

[2] = (§1) Inhibition of full length chicken phosphorylated myosin 2 smooth muscle isoform derived from gizzard ATPase activity assessed as reduction in steady-state rabbit F-actin-activated Mg2+ ATPase activity incubated for 6 to 24 mins in presence of ATPase buffer at 7.0 containing Mgcl2 and ATP by fluorescence-based assay; assay type: tissue-based, Gallus gallus
[3] = as §1, with “rabbit” for “chicken phosphorylated”, “skeletal” for “smooth”, “Psoas muscle” for “gizzard”; assay type: tissue-based, Oryctolagus cuniculus
[4] = test system: COS-7; assay: Cytotoxicity against Green monkey COS-7 cells assessed as reduction in cell viability incubated for 24 hrs by MTT assay; assay type: toxicity, cell-based; settings: chlorocebus aethiops, cos-7, 24 h
Summary of the method: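 COS-7 cells seeded at 2.5 × 10^4 per well, grown 24 h at 37 °C in 5% CO2, then treated 24 h with 20, 40, 100 or 200 μM compound in media with 1% DMSO (4 wells each). MTT 1.2 mM in PBS for 2 h in the dark, lysis in 0.1% NP-40/isopropanol with HCl, A564 read; CC50 and CC90 taken as concentrations giving 50% and 90% loss of viability.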

[5] = Kinetic solubility of the compound in 2.5% DMSO/PBS at pH 7.4 incubated for 1 hrs by nephelometry; assay type: physicochemical; settings: for Kinetic_solubility: buffer, pH 7.4, 1 h; for solubility kinetic at 1 h: 2.5% DMSO/PBS, pH 7.4, read-out: Kinetic_solubility
Summary of the method: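 DMSO stock (20 mM) added to PBS pH 7.4, then serially diluted in quadruplicate at a constant 2.5% DMSO. Plates shaken 2 min, incubated 1 h at 37 °C, shaken 3 min, and turbidity read by nephelometry; average blank subtracted.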

[6] = Inhibition of full length bovine Myosin-2 cardiac muscle isoform from left ventricle ATPase activity assessed as reduction in steady-state rabbit F-actin-activated Mg2+ ATPase activity incubated for 6 to 24 mins in presence of ATPase buffer at 7.0 containing Mgcl2 and ATP by fluorescence-based assay; parameters: species or system Bos taurus, Heart left ventricle
[7] = Selectivity index, ratio of IC50 for inhibition of full length bovine cardiac muscle myosin II ATPase activity to IC50 for inhibition of full length rabbit skeletal muscle myosin II ATPase activity
[8] = Hydrolytic stability of the compound ATPase assay buffer at pH 7 containing Mgcl2 and ATP assessed as half life by UV-visible spectrophotometry; assay type: physicochemical
Summary of the method: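 Compound diluted from 20 mM DMSO stock to 8 μM final (2% DMSO) in ATPase buffer: 10 mM MOPS pH 7.0, 50 mM NaCl, 0.1 mM EGTA, 5 mM MgCl2, 2 mM ATP, 1 mM DTT. Kept sealed at 30 °C; UV-vis spectrum (0.5 nm steps, 1 cm quartz) recorded at start and every 24 h against fresh reference solutions.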

IC50 [2]	Structure (SMILES)	inhibition [1]	other results
≥ 100 µM	C/C(=N\Cc1cccc(C)c1)c1c(O)c2ccccc2oc1=O	inactive	–
≥ 100 µM	C/N=C(\C)C1C(=O)Oc2ccccc2C1=O (configuration not stated)	inactive	–
≥ 100 µM	CCCCC/N=C(\C)c1c(O)c2ccccc2[nH]c1=O	inactive	–
≥ 100 µM	CCOCCC/N=C/c1c(O)c2ccccc2oc1=O	inactive	IC50 [3]: 3.3 µM; CC10 [4]: 135 µM; CC50 [4]: > 1000 µM; Ratio IC50 [7]: > 30; IC50 [6]: ≥ 100 µM
≥ 100 µM	CC(=N)C1C(=O)Oc2ccccc2C1=O (configuration not stated)	inactive	–
≥ 100 µM	COc1ccc(C/N=C(\C)c2c(O)c3ccccc3oc2=O)cc1	inactive	IC50 [3]: 1.6 µM; CC10 [4]: 36 µM; CC50 [4]: > 200 µM; Ratio IC50 [7]: 3.4; IC50 [6]: 5.4 µM
≥ 100 µM	C/C(=N\CCCO)c1c(O)c2ccccc2oc1=O	inactive	–
≥ 100 µM	CCC/C(=N\Cc1ccccc1)c1c(O)c2ccccc2oc1=O	inactive	–
≥ 100 µM	C/C(=N\CC1CCCCC1)c1c(O)c2ccccc2[nH]c1=O	inactive	–
≥ 100 µM	CCC(C)/N=C(\C)c1c(O)c2ccccc2[nH]c1=O (configuration not stated)	inactive	–
≥ 100 µM	C/C(=N\Cc1ccncc1)c1c(O)c2ccccc2oc1=O	inactive	solubility kinetic at 1 h [5]: > 400 µM
≥ 100 µM	CCOCCC/N=C(\C)c1c(O)c2ccccc2oc1=O	inactive	IC50 [3]: 2.5 µM; CC10 [4]: 53 µM; CC50 [4]: 980 µM; Kinetic_solubility [5]: > 1250 µM; Ratio IC50 [7]: 3.2; IC50 [6]: 8.1 µM
≥ 100 µM	C/C(=N\Cc1ccc(C)cc1)c1c(O)c2ccccc2oc1=O	inactive	–
≥ 100 µM	C/C(=N\Cc1ccccn1)c1c(O)c2ccccc2oc1=O	inactive	–
≥ 100 µM	O=c1oc2ccccc2c(O)c1/C=N/Cc1ccccc1	inactive	IC50 [3]: ≥ 100 µM; t1/2 [8]: 60 h; IC50 [6]: ≥ 100 µM
≥ 100 µM	C/C(=N\Nc1ccccc1)c1c(O)c2ccccc2oc1=O	inactive	–
≥ 100 µM	C/C(=N\Cc1ccccc1)c1c(O)c2ccccc2[nH]c1=O	inactive	–
≥ 100 µM	C/C(=N\Cc1ccccc1)c1c(O)c2ccccc2n(C)c1=O	inactive	–
≥ 100 µM	C/C(=N\Cc1ccccc1)c1c(O)c2ccccc2oc1=O	inactive	t1/2 [8]: > 140 h
≥ 100 µM	C/C(=N\Cc1cccnc1)c1c(O)c2ccccc2oc1=O	inactive	–

Continued, compound first:

Structure (SMILES)	IC50 [2]	inhibition [1]	other results
COc1ccc(COCCC/N=C(\C)c2c(O)c3ccccc3oc2=O)cc1	≥ 100 µM	inactive	IC50 [3]: 50 µM; CC10 [4]: 46 µM; CC50 [4]: > 200 µM; Kinetic_solubility [5]: 103 µM; IC50 [6]: ≥ 100 µM
COCC/N=C(\C)c1c(O)c2ccccc2oc1=O	≥ 100 µM	inactive	IC50 [3]: 90 µM; CC10 [4]: 286 µM; CC50 [4]: > 200 µM; Ratio IC50 [7]: 0.6; IC50 [6]: 52 µM
COCCC/N=C(\C)c1c(O)c2ccccc2oc1=O	≥ 100 µM	inactive	IC50 [3]: 11 µM; CC10 [4]: 339 µM; CC50 [4]: > 1000 µM; Ratio IC50 [7]: 3.5; IC50 [6]: 38 µM
C/C(=N\Cc1ccccc1)c1c(O)c2cc([N+](=O)[O-])ccc2oc1=O	≥ 100 µM	inactive	–
CCCC/N=C(\C)C1C(=O)Oc2ccccc2C1=O (configuration not stated)	≥ 100 µM	inactive	solubility kinetic at 1 h [5]: 607 µM (≈ 157 µg/mL)
C/C(=N\CC(C)C)c1c(O)c2ccccc2[nH]c1=O	≥ 100 µM	inactive	–
C/C(=N\C(C)C)c1c(O)c2ccccc2[nH]c1=O	≥ 100 µM	inactive	–
C/C(=N\CCO)c1c(O)c2ccccc2oc1=O	≥ 100 µM	inactive	–
COCCOCCOCCC/N=C(\C)c1c(O)c2ccccc2oc1=O	≥ 100 µM	inactive	IC50 [3]: ≥ 100 µM; IC50 [6]: ≥ 100 µM
COc1cccc(C/N=C(\C)c2c(O)c3ccccc3oc2=O)c1	≥ 100 µM	inactive	IC50 [3]: 9.1 µM; CC10 [4]: 39 µM; CC50 [4]: > 200 µM; Ratio IC50 [7]: 0.5; IC50 [6]: 4.4 µM
Cc1ccc2c(c1)C(=O)[C@]1(O)CCN(c3ccc(N)cc3)C1=N2	≥ 100 µM	–	–
C/C(=N\CCO)c1c(O)c2ccccc2[nH]c1=O	≥ 100 µM	inactive	–
CCCCN(CCC/N=C(\C)c1c(O)c2ccccc2oc1=O)Cc1cccc(OC)c1	≥ 100 µM	inactive	IC50 [3]: ≥ 100 µM; IC50 [6]: ≥ 100 µM
C/C(=N\OCc1ccccc1)c1c(O)c2ccccc2oc1=O	≥ 100 µM	inactive	–
CC/C(=N\Cc1ccccc1)c1c(O)c2ccccc2oc1=O	≥ 100 µM	inactive	–
C/C(=N\C(C)C)c1c(O)c2ccccc2oc1=O	≥ 100 µM	inactive	–
CCCCC/N=C(\C)c1c(O)c2cc([N+](=O)[O-])ccc2oc1=O	≥ 100 µM	inactive	–
CCC/N=C(\C)c1c(O)c2ccccc2oc1=O	≥ 100 µM	inactive	–
COc1cc(/C=C/C(=O)c2c(O)c3ccccc3oc2=O)ccc1O	≥ 100 µM	inactive	IC50 [3]: ≥ 100 µM; IC50 [6]: ≥ 100 µM
CCCC/N=C(\C)c1c(O)c2ccccc2[nH]c1=O	≥ 100 µM	inactive	–
CC/N=C(\C)C1C(=O)Oc2ccccc2C1=O (configuration not stated)	≥ 100 µM	inactive	–
CCCCCC/N=C(\C)c1c(O)c2ccccc2oc1=O	≥ 100 µM	inactive	–
C/C(=N\Cc1ccccc1C)c1c(O)c2ccccc2oc1=O	≥ 100 µM	inactive	–
C/C(=N\CCCOCc1ccc2c(c1)OCO2)c1c(O)c2ccccc2oc1=O	≥ 100 µM	inactive	IC50 [3]: 29 µM; CC10 [4]: 110 µM; CC50 [4]: > 200 µM; Kinetic_solubility [5]: 122 µM; IC50 [6]: ≥ 100 µM
CCCCC/N=C(\C)c1c(O)c2ccccc2oc1=O	≥ 100 µM	inactive	–
Cc1ccc2c(c1)C(=O)[C@]1(O)CCN(c3ccccc3)C1=N2	≥ 100 µM	inactive	–
CCC(C)/N=C(\C)c1c(O)c2ccccc2oc1=O (configuration not stated)	≥ 100 µM	inactive	–
C/C(=N\CC(C)C)c1c(O)c2ccccc2oc1=O	≥ 100 µM	inactive	–
CCC/N=C(\C)c1c(O)c2ccccc2[nH]c1=O	≥ 100 µM	inactive	–
CCOCC/N=C(\C)c1c(O)c2ccccc2oc1=O	≥ 100 µM	inactive	IC50 [3]: 19 µM; CC10 [4]: 184 µM; CC50 [4]: > 1000 µM; Ratio IC50 [7]: 1.3; IC50 [6]: 24 µM
